Experimental data collected from several papers.
Compare with care: the assays were run in different laboratories.

| SMILES | target or system | assay | system | setting | measurement | value |
| --- | --- | --- | --- | --- | --- | --- |
| COc1ccsc1CNCC[C@@]1(c2ccccn2)CCOC2(CCCC2)C1 | – | – | human, plasma | intravenous, 3 mg, single dose, healthy volunteers, infusion | Vd | 129 L |
| COCC1=N[C@@]2(O)[C@H](C(=O)N(C)OC)[C@@H](c3ccccc3)[C@]3(c4ccc(OC)cc4)Oc4cc(OC)cc(OC)c4[C@]23N1 | Vero | cell growth or viability, MTT | – | 24 h | CC50 | > 20 µM |
| CNC(=O)c1ccc(-c2cnn3ccc(C(=O)N(C)c4ccc(Cl)c(C(=O)OC)c4)cc23)cc1 | – | – | female C57BL/6 mouse, plasma | oral, 1 mg/kg/day | Cmax | 0.1 ng/mL |
| COc1ccc([C@@]23Oc4cc(OC)cc(OC)c4[C@@]24N=C(C2CC2)N[C@@]4(O)[C@H](C(=O)N(C)OC)[C@H]3c2ccccc2)cc1 | Vero | cell growth or viability, MTT | – | 24 h | CC50 | > 20 µM |
| CC(C)(N)CNC(=O)O[C@H]1CCC[C@@]2(C1)OOC1(O2)C2CC3CC(C2)CC1C3 (some centres unmarked) | – | – | male CD-1 mouse, plasma | oral, 10 mg/kg | Cmax | 191 ng/mL |
| CNC(=O)c1ccc(-c2cnn3ccc(C(=O)N(C)c4ccc(Cl)c(C(=O)O)c4)cc23)cc1 | – | – | female C57BL/6 mouse, plasma | oral, 3 mg/kg/day | Cmax | 1 ng/mL |
| NCCNC(=O)O[C@H]1CCC[C@@]2(C1)OOC1(O2)C2CC3CC(C2)CC1C3 (some centres unmarked) | – | – | male CD-1 mouse, plasma | oral, 10 mg/kg | Cmax | 240 ng/mL |
| CC(O)(CS(=O)(=O)c1ccc(F)cc1)C(=O)Nc1ccc(C#N)c(C(F)(F)F)c1 (centres unmarked) | Vero | cell growth or viability, resazurin | – | – | CC50 | > 100 µM |
